T cruzi repl – inhibitors of intracellular T. cruzi growth, primary screen, luminescence, NIH3T3 host cells; T. cruzi beta-gal in NIH3T3, 90 h; inhibition, % (no concentration beside the values); actives 1.4% (n = 300,000); AID 1885, 2009;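 active means mean inhibition across valid replicates above about 55%, limit read from the data; inconclusive means mean below that limit but half or more replicates reach it; inactive means mean below it, under half of replicates reach it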;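 further: signal also drops with host cell toxicity which is not excluded here; 0% = plate median of DMSO wells and 100% = zero luminescence signal; higher percent means less beta-gal luminescence so fewer parasites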
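System – NIH/3T3 host cells with β-galactosidase reporter T. cruzi · Doses – single 50 nL compound addition per well in DMSO · Reagent – 5000 T. cruzi trypomastigotes/well · Medium – Low-serum DMEM with 2% FBS · Timing – ≥90 h infection period, 3 h prior cell attachment · Evaluation – parasite load inhibition, % · Technique – GalScreen luminescence, 60 min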
SKKanGAS inh – S. pyogenes SKKanGAS growth inhibitors in kanamycin, primary screen, streptokinase expression inhibitor project, SKKanGAS strain, BacTiter-Glo luminescence | 6 h | inhibition, % at 7.5 µM | actives 1.3% (n = 300,000);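 active means mean replicate score, as percent of positive control median, at least 50; inconclusive means mean below 50 but one replicate at or above 50; inactive means mean and every replicate below 50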;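 further: strain carries kanamycin resistance gene driven by streptokinase promoter and grows in 40 µg/ml kanamycin; loss of luminescence reflects streptokinase promoter inhibition or plain growth inhibition; 0% = median of DMSO wells and 100% = positive control at its reference dose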
Mdm2 MdmX PPI – inhibitors of human Mdm2-MdmX association, primary screen, cell-based, luminescence, split luciferase, SaOS-2, uHTS. AID 485346, 2010. inhibition, % at 8 µM. actives 3% (n = 330,000). Protein Mdm4 (Homo sapiens) + E3 ubiquitin-protein ligase Mdm2 (Homo sapiens), …. SaOS-2 split-luciferase Mdm2/MdmX complementation;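 active means inhibition of at least 50% at 8 µM in the primary screen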
Beta apoptosis – inhibitors of cytokine-induced beta cell apoptosis, primary screen, luminescence; actives 0.8% (n = 300,000); INS-1E cytokine-induced death, ATP luminescence, 48 h; percent of positive-control rescue, neutral wells zero; AID 435005, 2010; protection from apoptosis, % (no concentration beside the values);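 active means Every replicate reaches about 75%, or at least half do and their mean reaches it too, limit read from the data; inconclusive means At least half of replicates reach the limit but their mean does not; inactive means Under half of replicates reach the limit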;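 further: 0% = cytokine-treated negative control wells and 100% = positive control rescue; higher means more ATP so stronger rescue from cytokine killing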
Calb FLC – C. albicans growth inhibition with fluconazole, primary screen, CaCi-2 strain, Alamar Blue fluorescence; growth inhibition, % (test concentration not listed); C. albicans CaCi-2 + fluconazole, 48 h; actives 0.57% (n = 300,000);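 active means growth inhibition above about 58% in most replicates, limit read from the data, passing the limit was not always enough; inconclusive means exactly half the replicates above a set limit; inactive means most replicates below a set limit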;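 further: all wells also contain fluconazole at 8 µg/ml as a sub-toxic cotreatment; 0% = median of DMSO wells and 100% = median of geldanamycin control wells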
CSC inhib – cancer stem cell viability inhibitors, primary screen, luminescence. inhibition, % at 7.5 µM. actives 1.1% (n = 300,000). cancer stem cell-like cells viability; in the data active means inhibition above about 75%; inconclusive means no clear call, values can overlap the other calls; tested in HMLE shEcad cells
Mdm2-MdmX conf – Mdm2-MdmX complex disruptors, retested hits, confirmation, luminescence, single concentration; shares compounds with Mdm2 MdmX PPI; actives 55% (n = 10,000); inhibition, % at 8 µM; Mdm2-MdmX binding, luminescent assay; in the data active means inhibition above about 40%
Full FLuc ctr – full-length luciferase signal inhibition, confirmation, counter-screen for Mdm2/MdmX interaction inhibitor project, cell-based, single concentration, SaOS-2; shares compounds with Mdm2 MdmX PPI; SaOS-2 full-length luciferase counterscreen, luminescence; inhibition, % at 8 µM; actives 77% (n = 6,200);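 active means mean inhibition at 8 µM reaching about 37%, which flags the compound as non-specific, limit read from the data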;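 further: p53-null SaOS-2 cells with luciferase driven by a doxycycline-inducible promoter; compound on cells about two nights before reading with doxycycline added after day one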
* hit, by the source's call; ? = inconclusive; / = no result given. Rows were chosen to be rich in hits. Some 5.7% of all compounds tested hit in one or more screens of this group.

SMILES	T cruzi repl	SKKanGAS inh	Mdm2 MdmX PPI	Beta apoptosis	Calb FLC	CSC inhib	Mdm2-MdmX conf	Full FLuc ctr
O=C(COc1ccccc1Cl)NCCNC(=O)c1ccco1	1	0	-5	/	-1	-13	/	/
CN(C1CCCCC1)S(=O)(=O)c1cc2c(cc1Cl)NC(=O)CO2	19	10	29	3	-4	-10	/	/
Cc1cc([N+](=O)[O-])ccc1NC(=O)CSc1nncn1-c1ccccn1	-7	-2	16	-4	9	-12	/	/
COc1ccc2c(c1)C(=O)C(=O)N2CC1COc2ccccc2O1 (configuration not stated)	10	0	54*	-2	14	23	25	/
Cn1c(=O)[nH]c(=O)c2c1nc(N/N=C/c1cccnc1)n2Cc1ccc(Cl)cc1	17	6	62*	-2	19	-2	17	/
O=C(NCCS(=O)(=O)N1CCN(c2cccc(Cl)c2)CC1)c1cc(=O)c2ccccc2o1	-9	14	24	/	-3	4	/	/
O=C(N/N=C/c1ccc(O)cc1O)c1ccc(NC(=O)C2CCCCC2)cc1	4	2	68*	?	-2	-4	54*	38*
O=C(O)c1ccc(/C=N/NC(=O)c2cc3c(ccc4ccccc43)o2)cc1	-9	33	0	-4	14	-9	/	/
O=C(CN1CCCCC1)Nc1cccc(Cl)c1	0	-7	-9	-2	6	-9	/	/
COc1ccc(S(=O)(=O)N2CCCC(C(=O)NCc3ccc4c(c3)OCO4)C2)cc1 (configuration not stated)	12	2	11	4	-5	-22	/	/
O=C(NC(=S)Nc1ccccc1)c1ccc(-c2ccccc2)cc1	-5	1	-74	11	1	-14	/	/
Cc1nc(N2CCN(c3ccccn3)CC2)c2c(C)c(C(=O)Nc3c(C)cc(Br)cc3C)sc2n1	20	-12	59*	4	-5	0	30	/
Cc1cc(=O)[nH]c2cc(O)ccc12	-11	-6	-2	-6	-24	-9	/	/
COC(=O)C1(C)NC(c2ccc(O)cc2)C2C(=O)N(c3ccc(C)cc3)C(=O)C21 (configuration not stated)	-6	3	8	-1	-12	-22	/	/
O=C(COc1ccc(Cl)cc1Cl)N1CCCN(C(=O)COc2ccc(Cl)cc2Cl)CC1	60*	30	59*	17	93*	38	21	/
Cc1cccc(NC(=O)/C(C#N)=C/c2cn(CC(=O)NCc3ccco3)c3ccccc23)c1C	-4	6	90*	-4	-13	9	49*	65*
COc1ccc(/C(N)=N/OC(=O)C2CCC(=O)N2S(=O)(=O)c2ccc(C)cc2)cc1OC (configuration not stated)	-11	0	74*	1	4	/	55*	76*
Cc1ccc(NC(=O)c2ccccc2NS(=O)(=O)c2ccc(Cl)s2)cc1	-38	45	90*	77*	78*	51	81*	29
COc1ccccc1NS(=O)(=O)c1cc([N+](=O)[O-])ccc1N/N=C/c1c[nH]c2ccccc12	33	38	72*	5	0	68	25	/
Cc1c(C#N)c(NC(=O)CCl)n(Cc2ccccc2)c1C	?	11	94*	3	97*	33	86*	38*
CC(C)(C)c1ccc(C(=O)N2CCC(NC(=O)c3ccccc3)CC2)cc1	-12	-1	-6	-5	9	-4	/	/
COc1cc(Nc2c3c(nc4ccccc24)CCC3)cc(OC)c1OC	16	5	88*	9	-2	58	74*	63*
O=C(Cn1ncn2c(cc3ccccc32)c1=O)NCCCc1ccccc1	-14	-6	14	-1	-4	-1	/	/
COc1ccc([C@H]2[C@H]3C=CC[C@@H](C)[C@@H]3C(=O)N2Cc2ccccc2)cc1Cl	20	22	34	-17	-13	6	/	/
Cc1ccc(S(=O)(=O)Nc2cc(-c3nn(C)c(=O)c4ccccc34)ccc2N2CCOCC2)cc1	-2	13	86*	7	31	-4	77*	30
SMILES	T cruzi repl	SKKanGAS inh	Mdm2 MdmX PPI	Beta apoptosis	Calb FLC	CSC inhib	Mdm2-MdmX conf	Full FLuc ctr
COc1ccc(C(=O)Nc2ccc(Oc3ncnc4sc(-c5ccccc5)cc34)cc2)cc1OC	-9	28	5	4	5	31	/	/
Nc1cccc2c1C(=O)N(C(=O)/C=C/c1cccc(F)c1)C2=O	-32	3	56*	-2	-2	25	50*	65*
COc1ccc(NC(=O)c2cc(CC(C)C)nc3ccccc23)cc1	2	-4	91*	-4	26	-2	90*	52*
Cc1nc(Nc2nc3c(c(=O)[nH]2)CCC3)nc2ccccc12	-14	23	65*	-11	47	32	88*	22
CCOC(=O)c1c(C)oc2c1c(C(c1cccnc1)N1CCCCC1)c(O)c1ccccc12 (configuration not stated)	-60	1	-61	-1	34	29	/	/
COc1ccc(/C=C/C(=O)Nc2ccccc2C(=O)O)cc1OC	4	14	62*	/	/	15	76*	131*
Cc1ccc2nc(/C(C#N)=C\c3ccc([N+](=O)[O-])o3)[nH]c2c1	67*	89*	97*	102*	71	3	75*	30
O=S(=O)(c1ccc(NC(=S)N/N=C/c2c3ccccc3cc3ccccc23)cc1)N1CCOCC1	-4	/	58*	-1	/	7	9	/
O=C(CCl)Nc1ccc(S(=O)(=O)NC2=NCCCCC2)cc1	/	/	9	-20	/	42	/	/
COc1ccc(-c2csc(Nc3ccccc3)[n+]2Cc2ccccc2)cc1	18	-4	-9	7	14	23	/	/
Cc1ccc(C(C)C)c(OCC(=O)Nc2sc3c(c2C#N)CC(C)(C)NC3(C)C)c1	33	0	59*	29	-16	65	31	81*
CCCCN(CCCC)c1nc(-c2ccncc2)nc2ccccc12	5	97*	56*	/	20	101*	39	/
